In general, IC50 refers to the midpoint of a concentration-inhibition curve.

T1 sequence (P07374 whole entry): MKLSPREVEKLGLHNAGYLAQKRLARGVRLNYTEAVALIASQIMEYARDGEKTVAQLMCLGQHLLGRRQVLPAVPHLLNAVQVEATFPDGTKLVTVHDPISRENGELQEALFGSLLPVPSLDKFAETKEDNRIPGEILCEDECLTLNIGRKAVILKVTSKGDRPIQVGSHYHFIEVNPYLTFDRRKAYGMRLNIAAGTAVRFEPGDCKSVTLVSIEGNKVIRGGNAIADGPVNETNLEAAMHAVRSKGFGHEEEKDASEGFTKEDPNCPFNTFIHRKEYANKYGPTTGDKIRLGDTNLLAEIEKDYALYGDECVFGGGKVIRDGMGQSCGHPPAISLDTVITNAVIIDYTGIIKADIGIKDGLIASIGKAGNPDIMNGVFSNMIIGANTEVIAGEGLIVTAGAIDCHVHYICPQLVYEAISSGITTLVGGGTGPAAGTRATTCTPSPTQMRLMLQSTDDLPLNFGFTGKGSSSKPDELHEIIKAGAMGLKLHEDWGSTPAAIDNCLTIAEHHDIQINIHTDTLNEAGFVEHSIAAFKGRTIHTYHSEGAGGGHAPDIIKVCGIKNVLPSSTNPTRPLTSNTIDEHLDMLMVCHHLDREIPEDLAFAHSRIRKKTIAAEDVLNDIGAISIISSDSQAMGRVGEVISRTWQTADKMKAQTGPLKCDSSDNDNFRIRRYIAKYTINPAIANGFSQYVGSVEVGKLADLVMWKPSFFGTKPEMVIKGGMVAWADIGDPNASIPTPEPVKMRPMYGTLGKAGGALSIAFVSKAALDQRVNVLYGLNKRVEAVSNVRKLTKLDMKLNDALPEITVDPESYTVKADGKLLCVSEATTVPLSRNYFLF

For one assay, the target named is T1, Urease (Canavalia ensiformis, UniProt P07374). Kind of assay: Inhibition of jack bean urease using urea as substrate preincubated for 15 mins followed by substrate addition and measured after 10 mins by ELISA. Summed up:
(§1)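 Compounds preincubated with urease (1 U/well) for 15 min at 30 °C. Urea (100 mM, as added) introduced and incubation continued at 30 °C. Ammonia formed was detected by the Weatherburn phenol-hypochlorite method: alkaline reagent (0.5% w/v NaOH, 0.1% NaOCl) and phenol reagent (1% w/v phenol, 0.005% w/v nitroprusside) were added, then 50 min at 30 °C. Absorbance read at 630 nm on a plate reader.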
For orientation: ELISA stands for enzyme-linked immunosorbent assay.
In turn, `Oc1ccc(/C(=N/NC(=S)Nc2cccc(Br)c2)c2ccccc2)cc1` gave an IC50 of 8.7 µM.
In the case of `CC(=O)Nc1ccc(S(=O)(=O)Nc2ccc(Br)cc2)cc1`, it took 62.4 µM to reach half-maximal inhibition (IC50).
Same read-out and setting: the figure for `O=[N+]([O-])c1ccc(NC(=S)N/N=C(\c2ccccc2)c2ccc(O)cc2)cc1` is 26.1 µM.

A further assay concerns the target Bacterial urease (Bacteria) (UniProt Q03282+Q03283+Q03284). Kind of assay: Potency index, ratio of acetohydroxamic acid IC50 to test compound IC50 for bacterial urease. The format is protein-complex assay. Summed up:
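Spectrophotometric urease inhibition assay underlying the IC50s in the ratio, for test compounds and acetohydroxamic acid. Compound pre-incubated with urease (1 U/well) at 30 °C for 15 min. Urea (100 mM) was added and incubation continued at 30 °C. Phenol–nitroprusside and alkaline hypochlorite reagents were added, then 50 min at 30 °C. Ammonia was measured by the Weatherburn method, with absorbance change at 630 nm.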
`O=[N+]([O-])c1ccc(S(=O)(=O)N/N=C(\c2ccccc2)c2ccc(O)cc2)cc1`: the Ratio IC50 turned out to be 10.

The target of a further assay is T2, Bacterial urease (Bacteria, UniProt Q03282+Q03283+Q03284).
T2 sequence (Q03282 whole entry): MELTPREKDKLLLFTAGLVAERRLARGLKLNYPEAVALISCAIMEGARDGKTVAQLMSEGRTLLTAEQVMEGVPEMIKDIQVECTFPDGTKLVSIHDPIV
T2 sequence (Q03283 whole entry): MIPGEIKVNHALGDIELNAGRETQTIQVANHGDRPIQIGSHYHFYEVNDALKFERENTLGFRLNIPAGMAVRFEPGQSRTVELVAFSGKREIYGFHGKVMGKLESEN
T2 sequence (Q03284 whole entry): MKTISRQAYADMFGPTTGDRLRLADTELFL
Put plainly: (§2) Inhibition of bacterial urease using urea as substrate preincubated for 15 mins followed by substrate addition […]. The format is protein-complex assay. Summed up: as §1
`CCCCS(=O)(=O)NN=C(c1ccccc1)c1ccccc1`: the IC50 entry is reported as “Not Active”.
For the molecule `Cc1cc(S(=O)(=O)NN=C(c2ccccc2)c2ccccc2)c(C)cc1Cl`, the IC50 entry is on record as “Not Active”.
Consider `O=S(=O)(NN=C(c1ccccc1)c1ccccc1)c1ccc(Cl)cc1Cl`, for which the concentration for half-maximal inhibition (IC50) result is “Not Active”.
Same read-out and setting: the value for `O=[N+]([O-])c1cccc(S(=O)(=O)NN=C(c2ccccc2)c2ccccc2)c1` was “Not Active”; that for `COc1ccc(S(=O)(=O)NN=C(c2ccccc2)c2ccccc2)cc1` was “Not Active”.
Regarding `O=[N+]([O-])c1ccc(S(=O)(=O)NN=C(c2ccccc2)c2ccccc2)cc1`, the IC50 result is “Not Active”.
The same measure, in the same setting: the entry for `O=S(=O)(NN=C(c1ccccc1)c1ccccc1)c1ccccc1` is “Not Active”; for `O=[N+]([O-])c1cccc(S(=O)(=O)NN=C(c2ccccc2)c2ccccc2)c1Cl` it is “Not Active”; for `O=S(=O)(NN=C(c1ccccc1)c1ccccc1)c1ccc2ccccc2c1` it is “Not Active”.
The same measure, in the same setting: the entry for `O=[N+]([O-])c1ccccc1S(=O)(=O)NN=C(c1ccccc1)c1ccccc1` is “Not Active”.
As for `O=[N+]([O-])c1cc(S(=O)(=O)NN=C(c2ccccc2)c2ccccc2)ccc1Cl`, the IC50 result was “Not Active”.
Same read-out and setting: the entry for `O=S(=O)(NN=C(c1ccccc1)c1ccccc1)c1cc(Cl)c(Cl)cc1Cl` is “Not Active”.
For the molecule `COc1ccc(S(=O)(=O)NN=C(c2ccccc2)c2ccccc2)c(OC)c1`, the 50% inhibitory concentration (IC50) result is given as “Not Active”.
Consider `O=S(=O)(NN=C(c1ccccc1)c1ccccc1)c1ccccc1Cl`, for which the IC50 result is listed as “Not Active”.

Another assay addresses Bacterial urease (Bacteria, UniProt Q03284). The description is as §2. The format is protein-complex assay. Summed up: as §1
Molecule `O=S(=O)(N/N=C(\c1ccccc1)c1ccc(O)cc1)c1ccccc1` returned an IC50 of 16.3 µM.
For `O=S(=O)(N/N=C(\c1ccccc1)c1ccc(O)cc1)c1ccccc1Cl`, the IC50 is 16.9 µM.
Still for that read-out and setting: the figure for `O=S(=O)(NN=C(c1ccccc1)c1ccccc1)c1cc(Cl)cc(Cl)c1O` is 71.6 µM; for `O=[N+]([O-])c1cccc(S(=O)(=O)N/N=C(\c2ccccc2)c2ccc(O)cc2)c1` it is 13.7 µM; for `CN(C)c1cccc2c(S(=O)(=O)N/N=C(\c3ccccc3)c3ccc(O)cc3)cccc12` it is 5.7 µM.
Still for that read-out and setting: the figure for `O=[N+]([O-])c1ccc(S(=O)(=O)N/N=C(\c2ccccc2)c2ccc(O)cc2)cc1` is 3.9 µM.
On the same count and under the same terms, the value for `O=S(=O)(N/N=C(\c1ccccc1)c1ccc(O)cc1)c1cc(Cl)cc(Cl)c1O` was 4.97 µM; that for `O=S(=O)(N/N=C(\c1ccccc1)c1ccc(O)cc1)c1cc(Cl)ccc1Cl` was 31.2 µM; that for `O=S(=O)(N/N=C(\c1ccccc1)c1ccc(O)cc1)c1ccc(Cl)cc1Cl` was 18 µM.
`O=[N+]([O-])c1ccc(S(=O)(=O)NN=C(c2ccccc2)c2ccccc2)c([N+](=O)[O-])c1`: the midpoint of inhibition, the IC50, lay at 69 µM.
On the same count and under the same terms, the figure for `CS(=O)(=O)N/N=C(\c1ccccc1)c1ccc(O)cc1` is 43.4 µM; for `CC(=O)NO` [ACETOHYDROXAMIC ACID] it is 29.2 µM; for `O=S(=O)(NN=C(c1ccccc1)c1ccccc1)c1ccc(Cl)cc1` it is 66.1 µM.
Same read-out and setting: the value for `Cc1ccc([N+](=O)[O-])cc1S(=O)(=O)NN=C(c1ccccc1)c1ccccc1` was 69 µM; that for `CN(C)c1cccc2c(S(=O)(=O)NN=C(c3ccccc3)c3ccccc3)cccc12` was 72.2 µM.
The same measure, in the same setting: the figure for `O=S(=O)(N/N=C(\c1ccccc1)c1ccc(O)cc1)c1cc(Cl)c(Cl)cc1Cl` is 57.9 µM; for `O=S(=O)(CCCl)N/N=C(\c1ccccc1)c1ccc(O)cc1` it is 55 µM; for `COc1ccc(S(=O)(=O)N/N=C(\c2ccccc2)c2ccc(O)cc2)cc1` it is 14.5 µM.

A further assay has as its target T1, Urease. Put plainly: Inhibition of jack bean urease assessed as reduction in ammonia production using urea as substrate after 30 mins by indophenol method. Summed up:
as §1
Regarding `NS(=O)(=O)c1ccc(CCNC=C2C(=O)NC(=S)NC2=O)cc1`, the IC50 stood at 11.5 µM.

For the origin of these results see ChEMBL document CHEMBL4422682, “Synthesis and urease inhibitory potential of benzophenone sulfonamide hybrid in vitro and in silico” (Bioorg Med Chem, 2019).
